Calls of active or inactive are those of the source.
Tests used:
[1] = system: C2C12; test: Induction of osteoblast differentiation in mouse C2C12 cells assessed as increase in OSE promoter activity at 10 uM measured 48 hrs by luciferase reporter gene analysis; assay type: functional, cell-based
How it was run: (§1)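 C2C12 cells seeded and grown 24 h, then transiently transfected (Ca3PO4 or Lipofectamine Plus) with ALP-, OC-, BSP- or OSE-luciferase reporter plus pCMV β-gal to normalise transfection efficiency. Treated at 10 μM. Luciferase read from cell lysates 48 h post-transfection; three independent experiments.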

[2] = system: C2C12; test: Increase in ALP mRNA expression in mouse C2C12 cells by RT-PCR analysis; assay type: functional, cell-based
How it was run: (§2)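 C2C12 cells (DMEM, 20% FBS, 37 °C, 5% CO2) treated at 1, 5, 10 μM, with BMP2 as comparator. Total RNA extracted with TRIzol. cDNA made from 1 μg RNA using random primers. Semiquantitative RT-PCR for ALP and collagen type 1α with GAPDH reference, 28−30 cycles (94 °C 30 s, primer-specific annealing 30 s, 72 °C 30 s).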

[3] = system: C2C12; test: Induction of osteoblast differentiation in mouse C2C12 cells assessed as increase in ALP promoter activity at 10 uM measured 48 hrs by luciferase reporter gene analysis; assay type: functional, cell-based; how it was run: as §1
[4] = system: C2C12; test: Induction of osteoblast differentiation in mouse C2C12 cells assessed as increase in osteoclacin promoter activity at 10 uM measured 48 hrs by luciferase reporter gene analysis; assay type: functional, cell-based; how it was run: as §1
[5] = system: C2C12; test: Induction of osteoblast differentiation in mouse C2C12 cells assessed as increase in ALP promoter activity measured 48 hrs by luciferase reporter gene analysis; assay type: functional, cell-based
How it was run: (§3)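 ALP- or OC-luciferase reporter transfected into C2C12 cells with pCMV β-gal control (Ca3PO4 or Lipofectamine Plus), after 24 h growth post-seeding. Dose-response at 1, 5 and 10 μM. Lysate luciferase activity measured 48 h later; three independent experiments.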

[6] = system: C2C12; test: Induction of osteoblast differentiation in mouse C2C12 cells assessed as increase in of bone sialoprotein promoter activity at 10 uM measured 48 hrs by luciferase reporter gene analysis; assay type: functional, cell-based; how it was run: as §1
[7] = system: C2C12; test: Increase in collagen type 1 alpha mRNA expression in mouse C2C12 cells by RT-PCR analysis; assay type: functional, cell-based; how it was run: as §2
[8] = system: C2C12; test: Induction of osteoblast differentiation in mouse C2C12 cells assessed as increase in osteoclacin promoter activity measured 48 hrs by luciferase reporter gene analysis; assay type: functional, cell-based; how it was run: as §3
[9] = system: C2C12; test: Induction of osteogenesis in mouse C2C12 cells assessed as increase in osteoblast differentiation-associated ALP level at 10 uM after 2 days in presence of 5 ng/mL BMP2

Measured: Activity

C=C1C[C@@]23CC[C@@H]4[C@@](C)(COC(C)=O)CCC[C@@]4(C)[C@@H]2CC[C@@H]1[C@H]3O
active: [1] | [2] Dose-dependent effect | [3] | [4] | [5] Dose-dependent effect | [6] | [7] Dose-dependent effect | [8] Dose-dependent effect | [9]

C=C1C[C@@]23CC[C@@H]4[C@@](C)(CO)CCC[C@@]4(C)[C@@H]2[C@@H](OC(C)=O)C[C@@H]1C3
active: [1] | [2] Dose-dependent effect | [3] | [4] | [5] Dose-dependent effect | [6] | [7] Dose-dependent effect | [8] Dose-dependent effect | [9]

C=C1C[C@]23C[C@H]1CC[C@H]2[C@]1(C)CCC[C@](C)(COC(C)=O)[C@H]1C[C@H]3O
active: [1] | [3] | [4] | [5] Dose-dependent effect | [6] | [8] Dose-dependent effect | [9]

C=C1C[C@@]23CC[C@@H]4[C@@](C)(COC(C)=O)CCC[C@@]4(C)[C@@H]2[C@H](O)C[C@@H]1C3
active: [1] | [2] Dose-dependent effect | [3] | [4] | [5] Dose-dependent effect | [6] | [7] Dose-dependent effect | [8] Dose-dependent effect | [9]

From ChEMBL document CHEMBL1932972, “ent-Kaurane diterpenoids from Croton tonkinensis stimulate osteoblast differentiation” (J Nat Prod, 2011)
